Reference: ChEMBL document CHEMBL4354867, “Validation and Characterization of Five Distinct Novel Inhibitors of Human Cytomegalovirus” (J Med Chem, 2020)
Calls of active or inactive are those of the source. The calls are words filed in the database; no cut-off is given here.

Key:
Type in all cases: functional, organism-based
Human betaherpesvirus 5 [1] = assay: Inhibition of viral protein expression in HCMV Towne infected in human HFF cells assessed as reduction in IE1 expression at 3 uM treated with compound for 24 hrs followed by viral infection at MOI of 1 PFU/cell measured at 72 hrs post infection by Western blot analysis; settings: strain Towne
Summary of the method: (§1)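 HFFs pretreated with compound, then infected with HCMV Towne at MOI 1, 0.1 or 0.01. Viral proteins in cell lysates detected at 72 hpi by SDS-PAGE (8–10%), PVDF transfer and chemiluminescent immunoblot. Images from a representative experiment.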

Human betaherpesvirus 5 [2] = assay: Inhibition of viral protein expression in HCMV Towne infected in human HFF cells assessed as reduction in UL44 expression at 3 uM treated with compound following viral infection at MOI of 1 PFU/cell measured at 72 hrs post infection by Western blot analysis; settings: strain Towne
Summary of the method: (§2)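 HFFs infected with HCMV Towne (MOI 1), then treated with compound. Lysates taken at 72 hpi, equal protein loaded on 8–10% Tris-glycine SDS-PAGE and transferred to PVDF. Primary antibodies overnight at 4 °C, HRP secondary, chemiluminescent detection; β-actin as loading control.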

Human betaherpesvirus 5 [3] = assay: Inhibition of viral protein expression in HCMV Towne infected in human HFF cells assessed as reduction in pp65 expression at 3 uM treated with compound following viral infection at MOI of 1 PFU/cell measured at 72 hrs post infection by Western blot analysis; settings: strain Towne; summary of the method: as §2
Human betaherpesvirus 5 [4] = assay: Antiviral activity against HCMV Towne infected in human HFF cells assessed as reduction in plaque formation treated with compound following viral infection at MOI of 1 PFU/cell and measured at 10 days post-infection in presence of letermovir by crystal violet staining based assay; settings: Human betaherpesvirus 5, strain Towne, 240 h
Human betaherpesvirus 5 [5] = assay: Inhibition of viral protein expression in HCMV Towne infected in human HFF cells assessed as reduction in UL84 expression at 3 uM treated with compound for 24 hrs followed by viral infection at MOI of 0.01 PFU/cell measured at 72 hrs post infection by Western blot analysis; settings: strain Towne; summary of the method: as §1
Human betaherpesvirus 5 [6] = assay: Inhibition of viral protein expression in HCMV Towne infected in human HFF cells assessed as reduction in pp65 expression at 3 uM treated with compound for 24 hrs followed by viral infection at MOI of 1 PFU/cell measured at 72 hrs post infection by Western blot analysis; settings: strain Towne; summary of the method: as §1
Human betaherpesvirus 5 [7] = assay: Inhibition of viral protein expression in HCMV Towne infected in human HFF cells assessed as reduction in IE2 expression at 3 uM treated with compound for 24 hrs followed by viral infection at MOI of 0.01 PFU/cell measured at 72 hrs post infection by Western blot analysis; settings: strain Towne; summary of the method: as §1
Human betaherpesvirus 5 [8] = assay: Antiviral activity against HCMV Towne infected in human HFF cells assessed as reduction in viral entry into host cell by measuring nuclear localization of pp65 at 3 uM treated with compound for 24 hrs followed by viral infection at MOI of 0.1 PFU/cell measured at 2 hrs post infection by immunofluorescence microscopy; settings: strain Towne
Summary of the method: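 HFFs on chamber slides pretreated 24 h with compound diluted in serum-free medium, then infected with HCMV Towne for 2 h. Heparin 30 μM as positive entry-block control. Cells methanol-fixed, then stained with anti-pp65 (1:50) and rhodamine anti-mouse IgG, with DAPI. Nuclear pp65 viewed by fluorescence microscopy at 40x; repeated three times.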

COc1ccc(Cl)cc1C(=O)Nc1ccc(NC(=O)c2ccco2)cc1 was tested, and the inhibition (Human betaherpesvirus 5 [1]) was “inactive”, the inhibition (Human betaherpesvirus 5 [2]) was “inactive” and the inhibition (Human betaherpesvirus 5 [3]) was “inactive”. The EC50 (Human betaherpesvirus 5 [4]) was 320 nM, the inhibition (Human betaherpesvirus 5 [5]) was “Active” and the inhibition (Human betaherpesvirus 5 [6]) was “inactive”. The inhibition (Human betaherpesvirus 5 [7]) was “Active” and the Activity (Human betaherpesvirus 5 [8]) was “Active”.
